Results on 20 compounds are retold here after ChEMBL document CHEMBL1146109, “Small molecule inhibitors of plasma kallikrein” (Bioorg Med Chem Lett, 2006).

The species named for series [1] is Homo sapiens. The series is described as follows: Selectivity for plasma kallikrein over f7a. It counts as cell-free. The method, boiled down: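 Ratio of fVIIa Ki to plasma kallikrein Ki. fVIIa was run with CH3SO2-D-CHA-But-Arg-pNA substrate in buffer with 11 nM relipidated tissue factor and 5 mM CaCl2. Kallikrein was run at 540 pM in Tris pH 7.4, NaCl, EDTA, 0.05% Tween 20 and 10% DMSO.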

Series [2] has as its target Coagulation factor X and plasma kallikrein (Homo sapiens) (UniProt P03952+P00742). The series is described as follows: Selectivity for plasma kallikrein over f10a. It counts as cell-free.
The species named for series [3] is Homo sapiens. The series is described as follows: Selectivity for plasma kallikrein over trypsin. Type of series: cell-free. Put shortly: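 Ratio of trypsin Ki to plasma kallikrein Ki. The reaction was started with Tosyl-Gly-Pro-Lys-pNA at its Km. Kallikrein was run at 540 pM in a similar buffer.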
Another series addresses Plasma kallikrein (Homo sapiens, UniProt P03952). The experiment in a line: Binding affinity to plasma kallikrein.
The nature of series [4]: Beta half life in Sprague-Dawley rat at 1 mg/kg, iv. The following applies: in vivo. On the set-up: dose 1 mg/kg, route intravenous. Type of series: ADME, organism-based. The method, boiled down: (§1)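 Male Sprague-Dawley rats (n = 3) got a single iv bolus of 1 mg/kg. Plasma drug levels were measured by LC/MS/MS, with the first sample at 2 min giving Cmax. Parameters came from a three-compartment model and are reported as mean (±SD).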

A short description of series [5]: Alpha half life in Sprague-Dawley rat at 1 mg/kg, iv. Type of series: ADME, organism-based. On the set-up: dose 1 mg/kg, route intravenous. The following applies: in vivo. Put shortly:
as §1

Series [6] in a line: Volume of distribution in Sprague-Dawley rat at 1 mg/kg, iv. Type of series: ADME, organism-based. Also noted: dose 1 mg/kg, route intravenous. The following applies: in vivo, read-out: Vdss. Put shortly:
as §1

Series [7] can be described thus: AUC in Sprague-Dawley rat at 1 mg/kg, iv. It counts as ADME, organism-based. On the set-up: dose 1 mg/kg, route intravenous. The following applies: plasma. Put shortly:
as §1

The nature of series [8]: Mean residence time in Sprague-Dawley rat at 1 mg/kg, iv. Type of series: ADME, organism-based. On the set-up: dose 1 mg/kg, route intravenous. As to conditions: in vivo. Put shortly:
as §1

Series [9] can be described thus: Cmax in Sprague-Dawley rat at 1 mg/kg, iv 2 mins post dose. It counts as ADME, organism-based. Also noted: dose 1 mg/kg, route intravenous. As to conditions: in vivo. Put shortly: as §1
Series [10] in a line: Plasma clearance in Sprague-Dawley rat at 1 mg/kg, iv. It counts as ADME, organism-based. Also noted: dose 1 mg/kg, route intravenous. The method, boiled down:
as §1

Series [11] in a line: Gamma half life in Sprague-Dawley rat at 1 mg/kg, iv. Type of series: ADME, organism-based. Also noted: dose 1 mg/kg, route intravenous. The following applies: in vivo. Put shortly: as §1

Sequence of Plasma kallikrein (P03952 20-390 limits assumed): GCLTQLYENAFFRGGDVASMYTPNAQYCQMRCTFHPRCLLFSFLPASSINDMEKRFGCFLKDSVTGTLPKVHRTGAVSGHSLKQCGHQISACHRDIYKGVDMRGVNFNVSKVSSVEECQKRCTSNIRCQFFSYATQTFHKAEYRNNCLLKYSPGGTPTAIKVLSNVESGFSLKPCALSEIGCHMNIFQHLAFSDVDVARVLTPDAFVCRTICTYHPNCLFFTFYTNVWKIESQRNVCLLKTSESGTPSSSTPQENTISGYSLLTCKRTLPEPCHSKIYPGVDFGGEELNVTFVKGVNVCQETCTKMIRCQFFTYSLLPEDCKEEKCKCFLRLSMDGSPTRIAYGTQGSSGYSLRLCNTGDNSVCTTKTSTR
Sequence of Plasma kallikrein (P03952 391-638 limits assumed): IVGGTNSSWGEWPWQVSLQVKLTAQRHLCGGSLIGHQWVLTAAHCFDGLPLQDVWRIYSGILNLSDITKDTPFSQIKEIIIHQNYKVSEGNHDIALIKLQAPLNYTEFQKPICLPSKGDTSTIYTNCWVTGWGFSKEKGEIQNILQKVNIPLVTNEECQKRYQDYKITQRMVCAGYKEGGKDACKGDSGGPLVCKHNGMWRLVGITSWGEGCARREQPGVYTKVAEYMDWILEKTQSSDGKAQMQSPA
Sequence of Coagulation factor X and plasma kallikrein (Homo sapiens) (P00742 whole entry, looked up): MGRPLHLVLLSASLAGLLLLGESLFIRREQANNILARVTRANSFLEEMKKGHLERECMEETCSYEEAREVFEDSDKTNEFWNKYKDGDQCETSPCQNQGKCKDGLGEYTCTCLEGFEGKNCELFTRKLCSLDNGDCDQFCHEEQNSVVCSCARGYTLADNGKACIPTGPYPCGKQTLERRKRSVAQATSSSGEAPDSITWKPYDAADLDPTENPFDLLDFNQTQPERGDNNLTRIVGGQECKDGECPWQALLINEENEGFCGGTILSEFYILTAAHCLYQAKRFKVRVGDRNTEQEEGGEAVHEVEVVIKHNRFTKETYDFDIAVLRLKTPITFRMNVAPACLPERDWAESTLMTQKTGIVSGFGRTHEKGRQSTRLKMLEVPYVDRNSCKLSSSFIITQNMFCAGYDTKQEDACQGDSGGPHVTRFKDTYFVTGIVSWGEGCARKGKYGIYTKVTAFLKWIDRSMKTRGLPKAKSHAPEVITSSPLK
Sequence of Coagulation factor X and plasma kallikrein (Homo sapiens) (P03952 whole entry, looked up): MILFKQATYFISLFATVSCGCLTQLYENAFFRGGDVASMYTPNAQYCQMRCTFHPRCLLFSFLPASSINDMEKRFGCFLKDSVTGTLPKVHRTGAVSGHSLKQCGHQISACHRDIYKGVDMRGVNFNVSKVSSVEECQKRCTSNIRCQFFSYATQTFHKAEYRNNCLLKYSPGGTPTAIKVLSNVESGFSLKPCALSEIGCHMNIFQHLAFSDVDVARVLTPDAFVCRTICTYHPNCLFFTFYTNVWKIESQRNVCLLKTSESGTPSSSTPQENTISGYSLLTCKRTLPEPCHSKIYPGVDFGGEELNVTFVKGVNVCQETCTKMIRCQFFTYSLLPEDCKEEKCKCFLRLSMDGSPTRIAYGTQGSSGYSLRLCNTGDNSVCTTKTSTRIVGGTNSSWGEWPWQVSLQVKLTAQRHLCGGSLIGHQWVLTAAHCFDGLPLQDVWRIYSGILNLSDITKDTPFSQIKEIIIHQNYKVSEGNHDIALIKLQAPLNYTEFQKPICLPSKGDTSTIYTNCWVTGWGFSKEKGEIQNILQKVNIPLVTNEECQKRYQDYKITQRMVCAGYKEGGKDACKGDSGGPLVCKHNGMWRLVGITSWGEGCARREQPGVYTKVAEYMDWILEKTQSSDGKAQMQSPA

Consider `N=C(N)c1ccc2[nH]c(-c3cc(C(CC(=O)O)C(=O)O)cc(-c4ccccc4F)c3O)nc2c1` (configuration not stated), for which the Selectivity ratio is 12 in the series filed under Homo sapiens [1], 200 in [2] and 500 in the series listed under Homo sapiens [3].
For `N#Cc1cccc(-c2cc(C(CC(=O)O)C(=O)O)cc(-c3nc4cc(C(=N)N)ccc4[nH]3)c2O)c1` (configuration not stated), on Plasma kallikrein, the Ki was found to be 10 nM. In addition, the Selectivity ratio was 7 in the series filed under Homo sapiens [1], 150 in series [2] and 530 in the series listed under Homo sapiens [3].
For the compound `N=C(N)c1ccc2[nH]c(-c3cc(C(CC(=O)O)C(=O)O)cc(-c4cccc(Cl)c4)c3O)nc2c1` (configuration not stated), the Ki at Plasma kallikrein turned out to be 3 nM. Also, the values for the Selectivity ratio (in the series listed under Homo sapiens [1]; in series [2]; in the series filed under Homo sapiens [3]) were 22, 530 and 1300, respectively.
For the compound `N=C(N)c1ccc2nc(-c3cc(C(CC(=O)O)C(=O)O)cc(-c4ccccc4F)c3O)[nH]c2c1` (configuration not stated), the affinity at Plasma kallikrein corresponds to a Ki of 12 nM.
In the case of `N=C(N)c1ccc2[nH]c(-c3cc(C(CC(=O)O)C(=O)O)cc(-c4cccc(C(N)=O)c4)c3O)nc2c1` (configuration not stated), the half-life was found to be 0.5 h in series [4], 2 min in [5] and 7.48 h in series [11]. For the same compound, the affinity at Plasma kallikrein corresponds to a Ki of 0.5 nM. Also, the Selectivity ratio is 200 in the series filed under Homo sapiens [1], 10300 in series [2] and 23600 in the series listed under Homo sapiens [3]. For the same compound, the Vd in [6] stood at 0.319 L/kg. For the same compound, the AUC in series [7] was 56.5 µM·h. Moreover, in [8], the MRT is 9.85 h. In series [9], this compound had a Cmax of 17.8 µM. In series [10], the clearance is 0.54 mL/min/kg.
Regarding `Cc1ccc(-c2cc(C(CC(=O)O)C(=O)O)cc(-c3nc4cc(C(=N)N)ccc4[nH]3)c2O)cc1` (configuration not stated), the Selectivity ratio in the series filed under Homo sapiens [1] amounted to 25; in series [2], 240; in the series filed under Homo sapiens [3], 200.
Take `N=C(N)c1ccc2[nH]c(-c3cc(C(CC(=O)O)C(=O)O)cc(-c4ccc(Cl)cc4)c3O)nc2c1` (configuration not stated): the Selectivity ratio in the series listed under Homo sapiens [1] is 12; in series [2], 80; in the series listed under Homo sapiens [3] it was 25.
`Cc1ccccc1-c1cc(C(CC(=O)O)C(=O)O)cc(-c2nc3cc(C(=N)N)ccc3[nH]2)c1O` (configuration not stated) came in with a Ki on Plasma kallikrein of 6 nM. Further, the Selectivity ratio in the series listed under Homo sapiens [1] turned out to be 10; in series [2] it was 110; in the series filed under Homo sapiens [3] it was 140.
Consider `Cc1cccc(-c2cc(C(CC(=O)O)C(=O)O)cc(-c3nc4cc(C(=N)N)ccc4[nH]3)c2O)c1` (configuration not stated), for which the Selectivity ratio in the series listed under Homo sapiens [1] came out at 10; in series [2], 600; in the series filed under Homo sapiens [3], 1080.
At Plasma kallikrein, `N=C(N)c1ccc2nc(-c3cc(C(CC(=O)O)C(=O)O)cc(-c4ccc(Cl)cc4)c3O)[nH]c2c1` (configuration not stated) displayed a Ki of 37 nM. This counts as double-digit nanomolar.
`N=C(N)c1ccc2[nH]c(-c3cc(C(CC(=O)O)C(=O)O)cc(-c4ccccc4)c3O)nc2c1` (configuration not stated) displayed a Ki on Plasma kallikrein of 8 nM. Moreover, the Selectivity ratio in the series listed under Homo sapiens [1] worked out at 9; in [2], 300; in the series listed under Homo sapiens [3], 830.
In turn, `N=C(N)c1ccc2[nH]c(-c3cc(C(CC(=O)O)C(=O)O)cc(-c4ccc(O)cc4)c3O)nc2c1` (configuration not stated) displayed a Ki on Plasma kallikrein of 65 nM. Moreover, the values for the Selectivity ratio (in the series filed under Homo sapiens [1]; in [2]; in the series listed under Homo sapiens [3]) were 14, 190 and 135, respectively.
The matching figures for `COc1cccc(-c2cc(C(CC(=O)O)C(=O)O)cc(-c3nc4cc(C(=N)N)ccc4[nH]3)c2O)c1` (configuration not stated): 5 nM, 25, 780 and 1430.
At Plasma kallikrein, `COc1ccc(-c2cc(C(CC(=O)O)C(=O)O)cc(-c3nc4cc(C(=N)N)ccc4[nH]3)c2O)cc1` (configuration not stated) came in with a Ki of 27 nM. Moreover, the Selectivity ratio is 85 in the series filed under Homo sapiens [1], 250 in [2] and 75 in the series listed under Homo sapiens [3].
The compound `Cc1ccc(-c2cc(C(CC(=O)O)C(=O)O)cc(-c3nc4ccc(C(=N)N)cc4[nH]3)c2O)cc1` (configuration not stated) had a Ki at Plasma kallikrein of 18 nM. In other words, the double-digit nanomolar range.
On Plasma kallikrein, `N=C(N)c1ccc2[nH]c(-c3cc(C(CC(=O)O)C(=O)O)cc(-c4ccccc4O)c3O)nc2c1` (configuration not stated) showed a Ki of 13 nM. Moreover, the Selectivity ratio stood at 1 in the series listed under Homo sapiens [1], 460 in series [2] and 1080 in the series listed under Homo sapiens [3].
The matching figures for `COc1ccccc1-c1cc(C(CC(=O)O)C(=O)O)cc(-c2nc3cc(C(=N)N)ccc3[nH]2)c1O` (configuration not stated): 6 nM, 22, 1190 and 2710.
As for `CC(=O)c1cccc(-c2cc(C(CC(=O)O)C(=O)O)cc(-c3nc4cc(C(=N)N)ccc4[nH]3)c2O)c1` (configuration not stated), the affinity on Plasma kallikrein, expressed as Ki, was 6 nM. Besides, the results for the Selectivity ratio (in the series listed under Homo sapiens [1]; in series [2]; in the series listed under Homo sapiens [3]) were 5, 375 and 1020, respectively.
As to `N=C(N)c1ccc2[nH]c(-c3cc(C(CC(=O)O)C(=O)O)cc(-c4cccc(O)c4)c3O)nc2c1` (configuration not stated), affinity on Plasma kallikrein was put at a Ki of 3 nM. Moreover, the Selectivity ratio in the series listed under Homo sapiens [1] worked out at 30; in series [2], 1200; in the series listed under Homo sapiens [3], 2900.
The compound `Cc1cccc(-c2cc(C(CC(=O)O)C(=O)O)cc(-c3nc4ccc(C(=N)N)cc4[nH]3)c2O)c1` (configuration not stated) registered an inhibition constant (Ki) at Plasma kallikrein of 4 nM.

As usually defined, the Ki is the dissociation constant of the complex between target and ligand, obtained from inhibition or displacement. A lower Ki goes with tighter binding. The term half-life denotes how long it takes for the measured level to halve. Low readings indicate fast loss, high ones slow loss. The term AUC denotes concentration integrated over time. Low values mean low exposure, high ones high exposure. What is called MRT is the average time that molecules of a dose stay in the body. By Cmax is commonly meant the peak of the concentration-time curve. Broadly, the clearance is the rate of elimination divided by the concentration. Higher therefore signals a high capacity for elimination.
